From ChEMBL document CHEMBL3244344, “Nucleoside conjugates as potential antitumor agents. 2. Synthesis and biological activity of 1-(beta-D-arabinofuranosyl)cytosine conjugates of prednisolone and prednisone” (J Med Chem, 1979)
pEC50: −log10 of the molar value.

Columns and labels:
[1] = Drug degradation assessed as steroid formation at 5 umol at pH 9 after 24 hrs by UV analysis in presence of Crotalus adamanteus 5'-nucleotidase; type: physicochemical; conditions: buffer, pH 9, 24 h
Outline: (§1)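 Crude Crotalus adamanteus venom: 5 μmol conjugate in Tris-HCl buffer (pH 8.8) with 2.5 mg venom, 0.5 mL total, incubated 37 °C for 24 h. Products were resolved by paper chromatography alongside authentic markers.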

[2] = Drug degradation assessed as compound hydrolysis at 5 umol at pH 4.8 at 25 degC after 24 hrs by UV analysis in presence of wheat germ acid phosphatase; type: physicochemical; conditions: read-out: Drug degradation
Outline: (§2)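 5 μmol conjugate in NaOAc buffer (pH 4.8) with 3 mg crude wheat germ acid phosphatase, 0.5 mL total, held at 25 °C for 24 h. Products were separated by paper chromatography against authentic markers.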

[3] = tested on: L1210; assay: Antitumor activity against mouse L1210 cells allografted in C3D2F1/J mouse assessed as median survival time at 100 mg/kg, ip qd administered for 5 days (reference value: 9 days); type: functional; conditions: route intraperitoneal
[4] = Hydrolytic stability of the compound at 5 umol at pH 8 at 25 degC after 24 hrs by UV analysis in presence of bacterial alkaline phosphatase; type: physicochemical; conditions: isolated protein, pH 8, 24 h
Outline: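 5 μmol conjugate in Tris-HCl (pH 8.0) with bacterial alkaline phosphatase suspension, 0.5 mL total, incubated at 25 °C for 24 h. Paper chromatography against authentic markers.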

[5] = tested on: L1210; assay: Antitumor activity against mouse L1210 cells allografted in C3D2F1/J mouse assessed as increase in life span at 100 mg/kg, ip qd administered for 5 days relative to control; type: functional; conditions: 120 h, route intraperitoneal
[6] = tested on: L1210; assay: Antitumor activity against mouse L1210 cells allografted in C3D2F1/J mouse assessed as median survival time at 50 mg/kg, ip qd administered for 5 days (reference value: 9 days); type: functional; conditions: route intraperitoneal
[7] = Drug degradation assessed as ara-C formation at 5 umol at pH 9 after 24 hrs by UV analysis in presence of Crotalus adamanteus 5'-nucleotidase; type: physicochemical; conditions: buffer, pH 9, 24 h; outline: as §1
[8] = Hydrolytic stability of the compound assessed as remaining compound level at 5 umol at pH 4.8 at 25 degC after 24 hrs by UV analysis in presence of wheat germ acid phosphatase; type: physicochemical; conditions: read-out: Stability; outline: as §2
[9] = tested on: L1210; assay: Cytotoxicity against mouse L1210 cells assessed as growth inhibition measured at 72 hrs by trypan blue exclusion assay; type: functional; conditions: L1210, 72 h, read-out: ED50 (the source's name)
Outline: (§3)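 L1210 mouse lymphoid leukemia cells seeded at 2–3 × 10⁵ cells/mL in RPMI 1640 + 10% fetal calf serum with compound (from Me2SO stock, final Me2SO 0.5%, compound 100 μM or lower). Viable cells counted by 0.05% Trypan blue exclusion in a hemocytometer at 24, 48, 72 h. Treated/untreated density ratio. ED50 at 72 h interpolated from response curves of three separate experiments.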

[10] = Drug degradation in baboon plasma at 5 umol at 37 degC after 24 hrs by UV analysis; type: ADME, cell-free; conditions: papio anubis, read-out: Drug degradation
Outline: (§4)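 5 μmol conjugate in 0.5 mL fresh baboon plasma, incubated at 37 °C for 24 h. Intact conjugate and products were separated by paper chromatography with authentic markers.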

[11] = tested on: L1210; assay: Antitumor activity against mouse L1210 cells allografted in C3D2F1/J mouse assessed as increase in life span at 75 mg/kg, ip qd administered for 5 days relative to control; type: functional; conditions: 120 h, route intraperitoneal
[12] = tested on: Mus musculus; assay: Toxicity in C3D2F1/J mouse allografted with mouse L1210 cells assessed as body weight change at 25 mg/kg, ip qd administered for 5 days measured on day 8 (reference value: 1.81 +/- 0.79 g); type: organism-based; set-up: dose 25 mg/kg, route intraperitoneal; conditions: in vivo, 120 h
[13] = tested on: Mus musculus; assay: Toxicity in C3D2F1/J mouse allografted with mouse L1210 cells assessed as body weight change at 75 mg/kg, ip qd administered for 5 days measured on day 8 (reference value: 1.81 +/- 0.79 g); type: organism-based; set-up: dose 75 mg/kg, route intraperitoneal; conditions: in vivo, 120 h
[14] = tested on: Mus musculus; assay: Toxicity in C3D2F1/J mouse allografted with mouse L1210 cells assessed as body weight change at 50 mg/kg, ip qd administered for 5 days measured on day 8 (reference value: 1.81 +/- 0.79 g); type: organism-based; set-up: dose 50 mg/kg, route intraperitoneal; conditions: in vivo, 120 h
[15] = tested on: Mus musculus; assay: Toxicity in C3D2F1/J mouse allografted with mouse L1210 cells assessed as body weight change at 100 mg/kg, ip qd administered for 5 days measured on day 8 (reference value: 1.81 +/- 0.79 g); type: organism-based; set-up: dose 100 mg/kg, route intraperitoneal; conditions: in vivo, 120 h
[16] = tested on: L1210; assay: Antitumor activity against mouse L1210 cells allografted in C3D2F1/J mouse assessed as increase in life span at 50 mg/kg, ip qd administered for 5 days relative to control; type: functional; conditions: 120 h, route intraperitoneal
[17] = Metabolic stability in baboon plasma assessed as remaining compound level at 5 umol at 37 degC after 24 hrs by UV analysis; type: ADME, cell-free; conditions: papio anubis, read-out: Stability; outline: as §4
[18] = tested on: L1210; assay: Antitumor activity against mouse L1210 cells allografted in C3D2F1/J mouse assessed as median survival time at 25 mg/kg, ip qd administered for 5 days (reference value: 9 days); type: functional; conditions: route intraperitoneal
[19] = tested on: L1210; assay: Antitumor activity against mouse L1210 cells allografted in C3D2F1/J mouse assessed as median survival time at 75 mg/kg, ip qd administered for 5 days (reference value: 9 days); type: functional; conditions: route intraperitoneal
[20] = tested on: L1210; assay: Antitumor activity against mouse L1210 cells allografted in C3D2F1/J mouse assessed as increase in life span at 25 mg/kg, ip qd administered for 5 days relative to control; type: functional; conditions: 120 h, route intraperitoneal
[21] = tested on: L1210; assay: Cytotoxicity against mouse L1210 cells assessed as growth inhibition measured at 72 hrs in presence of 5 uM prednisolone by trypan blue exclusion assay; type: functional; conditions: L1210, 72 h, read-out: ED50 (the source's name); outline: as §3
[22] = tested on: Mus musculus; assay: Toxicity in C3D2F1/J mouse allografted with mouse L1210 cells assessed as body weight change at 24.2 mg/kg, ip qd administered for 5 days measured on day 8 (reference value: 1.81 +/- 0.79 g); type: organism-based; set-up: dose 24.2 mg/kg, route intraperitoneal; conditions: in vivo, 120 h
[23] = tested on: L1210; assay: Antitumor activity against mouse L1210 cells allografted in C3D2F1/J mouse assessed as median survival time at 24.2 mg/kg, ip qd administered for 5 days (reference value: 10 days); type: functional; conditions: route intraperitoneal
[24] = tested on: L1210; assay: Cytotoxicity against mouse L1210 cells assessed as growth inhibition measured at 72 hrs in presence of 100 uM prednisolone by trypan blue exclusion assay; type: functional; conditions: L1210, 72 h, read-out: ED50 (the source's name); outline: as §3
[25] = tested on: L1210; assay: Antitumor activity against mouse L1210 cells allografted in C3D2F1/J mouse assessed as increase in life span at 24.2 mg/kg, ip qd administered for 5 days relative to control; type: functional; conditions: 120 h, route intraperitoneal

`C[C@]12C=CC(=O)C=C1CC[C@@H]1[C@@H]2C(=O)C[C@@]2(C)[C@H]1CC[C@]2(O)C(=O)CO[P+]([O-])(O)OC[C@H]1O[C@@H](n2ccc(N)nc2=O)[C@@H](O)[C@@H]1O` (some centres undefined) gave a Drug degradation [1] of 50%, a metabolised at 24 h, 5 umol [2] of 88% and an MST [3] of 10 days. The Stability [4] was “Stable”, the ILS at 100 mg/kg [5] was 11.1% and the MST [6] was 18 days. For the same molecule, the Drug degradation [7] was 50%, the remaining at 24 h, 5 umol [8] was 7% and the pEC50 [9] was 6.30. For the same molecule, the metabolised at 24 h, 5 umol [10] was 15%, the ILS at 75 mg/kg [11] was 55.6% and the Activity [12] was -0.14 g. For the same molecule, the Activity [13] was -0.75 g, the Activity [14] was -0.3 g and the Activity [15] was -1.5 g. It also gave an ILS at 50 mg/kg [16] of 100%, a remaining at 24 h, 5 umol [17] of 74% and an MST [18] of 14.5 days. The MST [19] was 14 days and the ILS at 25 mg/kg [20] was 61.1%.
With `Nc1ccn([C@@H]2O[C@H](COP(=O)(O)O)[C@@H](O)[C@@H]2O)c(=O)n1` [CYTARABINE 5'-PHOSPHATE] the pEC50 [21] was 8.00, the MST [6] was 9 days and the pEC50 [9] was 7.30. The Activity [22] was -3.52 g, the MST [23] was 16.5 days and the pEC50 [24] was 8.30. The Activity [14] was -4.32 g, the ILS at 50 mg/kg [16] was 0% and the ILS at 24.2 mg/kg [25] was 65%.
Work on `C[C@]12C=CC(=O)C=C1CC[C@@H]1[C@@H]2[C@@H](O)C[C@@]2(C)[C@H]1CC[C@]2(O)C(=O)CO[P+]([O-])(O)OC[C@H]1O[C@@H](n2ccc(N)nc2=O)[C@@H](O)[C@@H]1O` (some centres undefined) yielded a Drug degradation [1] of 50%, a metabolised at 24 h, 5 umol [2] of 86% and an MST [3] of 10.5 days. For the same molecule, the Stability [4] was “Stable”, the ILS at 100 mg/kg [5] was 16.7% and the MST [6] was 17 days. It also gave a Drug degradation [7] of 50%, a remaining at 24 h, 5 umol [8] of 8% and a pEC50 [9] of 7.30. It also gave a metabolised at 24 h, 5 umol [10] of 39%, an ILS at 75 mg/kg [11] of 77.8% and an Activity [12] of -0.07 g. The Activity [13] was -0.71 g, the Activity [14] was -0.28 g and the Activity [15] was -1.5 g. For the same molecule, the ILS at 50 mg/kg [16] was 88.9%, the remaining at 24 h, 5 umol [17] was 44% and the MST [18] was 15.5 days. It also gave an MST [19] of 16 days and an ILS at 25 mg/kg [20] of 72.7%.
